RGS4 block: RGS4 inhibitors, primary screen, cell-based, HEK293 M3R inducible RGS4, calcium flux; AID 463165, 2010; Regulator of G-protein signaling 4 (Homo sapiens), P49798; Fluo-4 calcium flux; hits give high values; triggered by carbachol at its EC20; B-score at 10 µM; hit rate 0.45% among 310,000;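 active means B-score, a plate-corrected calcium signal, over three deviations above library mean, with baseline fluorescence within five deviations of library mean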;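 further: RGS4 expression induced by doxycycline in cells with stable M3 receptor; B-score is computed from the integrated fluorescence ratio over baseline after carbachol; higher B-score means a larger calcium signal and so more RGS4 inhibition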
Target sequence (P49798 whole entry, looked up): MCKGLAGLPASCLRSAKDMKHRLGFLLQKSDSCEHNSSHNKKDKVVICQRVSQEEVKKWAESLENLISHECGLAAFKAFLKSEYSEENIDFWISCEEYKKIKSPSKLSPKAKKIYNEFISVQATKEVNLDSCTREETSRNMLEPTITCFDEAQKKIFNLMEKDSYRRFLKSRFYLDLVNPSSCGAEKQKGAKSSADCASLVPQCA
MrgX1 allo act: positive allosteric modulators of MrgX1, primary screen, HEK293 cells, Fluo-4 calcium flux; FDSS; hits give high values; Mas-related G-protein coupled receptor member X1 (Homo sapiens), Q96LB2; hit rate 0.63% among 310,000; AID 588675, 2011; B-score at 10 µM;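 active means plate-corrected calcium response at least 3 library SD above typical, normal starting fluorescence, not activating the receptor alone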;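 further: compound read alongside a low EC10 to EC30 dose of BAM8-22 agonist; peak minus trough fluorescence over baseline measured at the second addition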
Target sequence (Q96LB2 whole entry, looked up): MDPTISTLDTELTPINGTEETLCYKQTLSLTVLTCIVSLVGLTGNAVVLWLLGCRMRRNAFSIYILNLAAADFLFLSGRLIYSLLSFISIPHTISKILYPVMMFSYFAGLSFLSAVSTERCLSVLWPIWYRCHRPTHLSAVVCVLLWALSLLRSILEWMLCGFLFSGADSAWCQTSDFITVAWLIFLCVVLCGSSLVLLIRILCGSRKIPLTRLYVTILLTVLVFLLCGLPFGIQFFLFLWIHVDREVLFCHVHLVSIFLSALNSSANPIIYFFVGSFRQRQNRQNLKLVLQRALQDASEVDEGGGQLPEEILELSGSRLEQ
RGS4 pot: RGS4 potentiators or activators, primary screen, cell-based, HEK293 M3R inducible RGS4, calcium flux. carbachol calcium flux Fluo4; hits give low values. B-score at 10 µM. hit rate 0.92% among 310,000. AID 463111, 2010;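 active means B-score of the integrated calcium signal more than 4 SD below the library mean, with starting fluorescence not abnormally high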;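 further: negative B-score means reduced calcium response which marks RGS4 activation or potentiation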
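Assay system: HEK293 FlpIn-TREx cells, stable M3R, doxycycline-inducible RGS4 / Probe or stimulus: carbachol, ECmax concentration / Times: overnight RGS4 induction, 30 min dye load 37 °C, 20 min compound RT / Signal: kinetic calcium fluorescence imaging with Fluo4-AM dye, 2 µM / Measure: Agonist-evoked peak-minus-minimum fluorescence over baseline, integrated ratio, B score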
MrgX1 antagonist: antagonists of human MrgX1 receptor, primary screen, HEK293 cells, Fluo-4 calcium flux | Mas-related G-protein coupled receptor member X1 (Homo sapiens), Q96LB2 | BAM8-22 antagonism; hits give low values | B-score at 10 µM | hit rate 1.3% among 310,000 | AID 588676, 2011;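 active means calcium-response B-score plate-corrected more than 3 library SD below zero, starting fluorescence within 5 deviations, no agonist response on first addition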;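 further: peak minus trough fluorescence over baseline after final BAM8-22 challenge near maximal dose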
MrgX1 agonist: agonists of human MrgX1 receptor, primary screen, HEK293 cells, Fluo-4 calcium flux; B-score at 10 µM; AID 588627, 2011; hit rate 0.44% among 310,000; Fluo-4 calcium fluorescence, agonist mode; hits give high values; Mas-related G-protein coupled receptor member X1 (Homo sapiens), Q96LB2;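 active means calcium response B-score plate-corrected fluorescence ratio at least 3 library SD, with starting fluorescence B-score inside 5 SD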
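Material: MrgX1-expressing HEK293 cells; input: 15,000 cells per well; doses: test compound given as first of three sequential additions; schedule: overnight plating before 1 h dye loading; technique: Fluo-4 NW calcium-flux fluorescence, kinetic read; evaluation: baseline-normalised fluorescence change ratio, B-scored; control set: plate-wise positive and negative controls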
MrgX1 ant reconf: MrgX1 receptor antagonists, duplicate retest, confirmation, HEK293 cells, Fluo-4 calcium flux; shares compounds with MrgX1 antagonist; BAM8-22 calcium flux; hits give low values; remaining BAM8-22 calcium response % of control (hits give low values), % at 10 µM; hit rate 19% among 2,300; AID 602420, 2012;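 active means remaining agonist calcium response no higher than 100% minus 3 SD of agonist-only control wells, with starting fluorescence near control levels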;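 further: agonist BAM8-22 given at a near maximal EC90 to ECmax level; peak minus minimum fluorescence divided by baseline after agonist addition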
HEK293 Ca flux: nonspecific calcium signal in parental HEK293, confirmation, counter-screen for MrgX1 antagonist project, parental HEK293 cells, Fluo-4 calcium flux; shares compounds with MrgX1 antagonist; fluorescence ratio F(max-min)/F0 at 10 µM; AID 624111, 2012; hit rate 2% among 4,000; Fluo-4 calcium fluorescence, FDSS;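 active means duplicate-averaged calcium fluorescence ratio at least three times the standard deviation of buffer wells, a nonspecific response in parental cells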
HEK293 Ca counter: calcium response in parental HEK293 cells, primary screen, counter-screen for MrgX1 allosteric activator project, cell-based, Fluo-4 calcium flux, duplicate. shares compounds with MrgX1 antagonist. Fluo-4 fluorescence ratio; hits give high values. fluorescence ratio F(max-min)/F0 at 10 µM. hit rate 0.4% among 4,000. AID 624114, 2012;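 active means calcium fluorescence ratio, averaged over duplicates, at least 3 SD of the buffer-well ratio, meaning a nonspecific response in receptor-free cells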;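 further: untransfected parental HEK293 lacking MrgX1 used as counterscreen for MrgX1 allosteric activators; fluorescence change taken during the second addition on a kinetic imager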
HEK293 Ca cntr2: calcium response in parental HEK293 cells, primary screen, counter-screen for MrgX1 agonist project, cell-based, Fluo-4 calcium flux, duplicate, agonist mode; shares compounds with MrgX1 antagonist; Fluo-4 calcium fluorescence (FDSS); hits give high values; fluorescence ratio F(max-min)/F0 at 10 µM; hit rate 8.7% among 4,000; AID 624115, 2012;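 active means calcium fluorescence ratio at least three times the spread of buffer wells, meaning a non-specific response in parental cells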
Hits are given with their value; - = inactive; . = no result given. Hits are enriched below; roughly 3.5% of the tested compounds scored in any of these assays.

SMILES | RGS4 block | MrgX1 allo act | RGS4 pot | MrgX1 antagonist | MrgX1 agonist | MrgX1 ant reconf | HEK293 Ca flux | HEK293 Ca counter | HEK293 Ca cntr2
Nc1ccc(C23CC4CC(CC(CO)(C4)C2)C3)cc1 | - | - | - | - | - | . | . | . | .
CC1(C2CC2)NC(=O)N(CC(=O)Nc2ccccc2-c2ccccc2)C1=O (stereo not drawn) | - | - | - | - | - | . | . | . | .
O=C(CCNC(=O)c1ccc(Cl)cc1)NCc1cccc(C(F)(F)F)c1 | - | - | - | -10.1 | - | - | - | - | -
O=C(CCNC(=O)c1ccc(Br)cc1)NCc1ccncc1 | - | - | - | -6.12 | - | - | - | - | -
CCc1nc2ccccc2n1CCC(C)C | - | - | - | -6.32 | - | - | - | - | -
O=C(Nc1ccc2c(c1)OC1(CCCC1)O2)C1CC1 | - | - | - | -5.87 | - | - | - | - | -
Cc1cccc(C(=O)Nc2nnc(SCC(=O)Nc3ccc4c(c3)oc3ccccc34)s2)c1 | - | - | - | -11 | - | - | - | - | -
CN(CCc1ccccn1)C(=O)CC1C(=O)NCCN1Cc1cccc(F)c1 (stereo not drawn) | - | - | - | - | - | . | . | . | .
CC(=O)Oc1c(-c2ccc(Br)o2)oc2ccccc2c1=O | - | - | - | -5.49 | - | - | - | - | -
CN1CCN(Cc2c(O)ccc3cc(Br)ccc23)CC1 | - | - | - | - | - | . | . | . | .
Cc1ccc2[nH]c(=O)c(C(c3nnnn3C3CCCC3)N(Cc3cccnc3)Cc3ccco3)cc2c1 (stereo not drawn) | - | - | - | - | - | . | . | . | .
COc1cc(/C=C(\C#N)c2ccccn2)ccc1OCc1ccccc1Cl | . | - | . | - | - | . | . | . | .
N#Cc1cccc(NC(=O)CNc2cccc(S(=O)(=O)N3CCCCC3)c2)c1 | - | - | - | - | - | . | . | . | .
Nc1nc(/C=C/c2cccnc2)nc(-c2ccccc2O)n1 | - | - | - | -4.8 | - | - | - | - | -
CCN(CC)c1ccc2c(Cl)c(Br)c(=O)oc2c1 | - | - | - | -14.5 | - | - | 0.0375 | - | -
CCOC(=O)C1C(=O)OC(C)(C)C1C(C)C(=O)c1ccccc1 (stereo not drawn) | - | - | - | - | - | . | . | . | .
Cc1ccn2c(CNCCn3cccn3)c(C(=O)N3CCCCCC3)nc2c1 | - | - | - | -7.47 | - | - | - | - | -
CCCc1nc2ccccc2c(=O)n1CC(=O)c1ccccc1 | - | - | - | -5.8 | - | - | - | - | -
CCc1nnc(NC(=O)CSc2nc3cccnc3n2Cc2ccccc2)s1 | - | - | - | -5.9 | - | - | - | - | -
Cc1ccccc1OCC(=O)Nc1ccc2c(c1)Cc1ccccc1-2 | - | - | - | - | - | . | . | . | .
Cc1sc2ncnc(N3CCC(C(=O)Nc4ccc(C#N)cc4)CC3)c2c1C | - | - | - | -5.3 | - | - | - | - | -
O=C(CCCOc1ccc(Cl)cc1Cl)N1CCN(c2ccccn2)CC1 | - | - | - | -5.2 | - | - | - | - | -
O=C1O/C(=C\c2ccccc2)c2ccccc21 | - | - | - | - | - | . | . | . | .
CS(=O)(=O)c1ccc(C(=O)OCC(=O)N2CCCc3ccccc32)cc1 | - | - | - | -7.27 | - | 84.5% | - | - | -
CCCc1nnc(SCc2ccc(OCC)cc2)n1N | - | - | - | -4.5 | - | - | - | - | -
SMILES | RGS4 block | MrgX1 allo act | RGS4 pot | MrgX1 antagonist | MrgX1 agonist | MrgX1 ant reconf | HEK293 Ca flux | HEK293 Ca counter | HEK293 Ca cntr2
Cc1ccc(C(=O)c2ccccc2C(=O)OCC(=O)NCC2CCCO2)cc1 (stereo not drawn) | - | - | - | - | - | . | . | . | .
Cc1ccc2[nH]c(=O)c3cc(C(=O)N(CCCOC(C)C)Cc4ccco4)sc3c2c1 | - | - | - | - | - | . | . | . | .
CC1(C)Cc2cccc(Oc3cc(NN4CCCCC4)c([N+](=O)[O-])cc3[N+](=O)[O-])c2O1 | - | - | - | - | - | . | . | . | .
Cc1ccc(/C=C/C(=O)OCC(=O)Nc2cccc(S(=O)(=O)N(C)C)c2)o1 | - | - | - | - | - | . | . | . | .
CCc1nn(CC(=O)N(C)C2CCCCC2)c(=O)c2cc3cc(C)ccc3n12 | - | - | - | - | - | . | . | . | .
CCOCc1cnc(C)nc1NCC(=O)c1c(C)[nH]c2ccc(OC)cc12 | - | - | - | -8.8 | - | - | - | - | -
Cc1cc(C)c(NC(=O)Cc2ccc(-n3cccc3)cc2)c(C)c1 | - | - | - | -5.46 | - | - | - | - | -
NC(=O)c1ccc(Oc2ncc(C(F)(F)F)cc2Cl)cc1 | - | - | - | - | - | . | . | . | .
O=C(CN(Cc1ccccc1Cl)C(=O)c1csnn1)NCc1ccccc1 | - | - | - | - | - | . | . | . | .
O=C(O)c1c[nH]c2c(C(F)(F)F)cccc2c1=O | - | - | - | -7.39 | - | - | - | - | -
Cc1ccc(C(=O)NCCc2nnc3ccc(NCCCN4CCOCC4)nn23)cc1 | - | - | - | - | - | . | . | . | .
CS(=O)(=O)N1CCC2(CC1)OCCN2S(=O)(=O)c1ccccc1 | - | - | - | -6.9 | - | - | - | - | -
COc1cc(/C=C2\SC(=S)N(CCCCC(=O)O)C2=O)ccc1OS(=O)(=O)c1ccc(C)cc1 | - | - | - | - | - | . | . | . | .
O=C(Nc1ccccc1O)C(c1ccccc1)c1ccccc1 | - | - | - | -5.07 | - | 75.7% | - | - | -
Cc1ccc(N2CN(Cc3ccco3)CNC2=S)c(C)c1 | - | - | - | -6.3 | - | - | - | - | -
COC(=O)c1sc(NC(=O)c2ccc(Cn3cc(Cl)cn3)o2)c(C#N)c1C | - | - | - | -4.57 | - | - | - | - | -
S=C(NCCc1ccccc1)N1CCN(C23CC4CC(CC(C4)C2)C3)CC1 | - | - | - | - | - | . | . | . | .
CCOCCn1c(CN2CCN(c3ccccc3)CC2)nc2c1c(=O)n(C)c(=O)n2C | - | - | - | -7.4 | - | - | - | - | -
Cn1c(=O)c2sccc2n2c(CCCC(=O)N3CCCCC3)nnc12 | - | - | - | - | - | . | . | . | .

Screening results deposited in PubChem by Johns Hopkins Ion Channel Center.
